ChEMBL document CHEMBL3608222, “Discovery and structure-guided optimization of tert-butyl 6-(phenoxymethyl)-3-(trifluoromethyl)benzoates as liver X receptor agonists” (Bioorg Med Chem Lett, 2015)
The source made the active and inactive calls. The calls are words filed in the database; no cut-off is given here.

Legend:
Mus musculus [1] = assay: Toxicity in C57Bl/6 mouse assessed as effect on plasma triglyceride levels at 1 mg/kg, po dosed daily for 7 days; type: organism-based; conditions: in vivo, 168 h
How it was run: (§1)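 C57Bl/6 mice dosed daily by oral gavage at 1 mg/kg for 7 days, n = 5/group. Liver FAS and SCD-1 mRNA and plasma TG were then measured. Groups compared with vehicle by Dunnett's test, p <0.05.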

Cynomolgus monkey [2] = assay: Toxicity in cynomolgus monkey assessed as effect on plasma triglyceride levels at 0.1 to 10 mg/kg, po dosed daily for 14 days; type: organism-based, Macaca fascicularis; conditions: in vivo, 336 h
How it was run: (§2)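 Cynomolgus monkeys dosed daily by oral gavage at 0, 0.1, 0.3, 1, 3 or 10 mg/kg for 14 days, n = 6/group. Blood ABCA1 mRNA was measured on Day 1 and Day 14; plasma triglyceride was measured after single and repeated dosing. Mean + SE.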

[3] = Cmax in mouse at 10 mg/kg, po; type: ADME, organism-based; parameters: dose 10 mg/kg, route oral; conditions: in vivo
How it was run: (§3)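 Mice given a single oral dose of 10 mg/kg. Plasma concentration measured in µg/ml as Cmax and at 6 h.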

RAW264.7 [4] = assay: […] of cholesterol efflux in mouse RAW264.7 cells at 0.1 using [4-14C]-cholesterol incubated for 24 hrs by scintillation counting method relative to T0901317; type: functional
How it was run: (§4)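 RAW264.7 cells were labeled 2 days with 0.2 µCi/ml [4-14C]-cholesterol in DMEM/1% FBS and washed with 0.2% BSA/PBS. Medium with or without 10 µg/ml apoAI was added, with compound (final 0.01–1 µM) or DMSO, for about 24 h. Medium and cell radioactivity were counted. ApoAI-dependent efflux % = efflux(+apoAI) minus mean efflux(−apoAI); % efficacy is given at the stated concentration.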

Mus musculus [5] = assay: Effect on FAS mRNA expression in C57Bl/6 mouse liver at 1 mg/kg, po dosed daily for 7 days; type: functional, organism-based; how it was run: as §1
[6] = biological target: T1, Oxysterols receptor LXR-alpha (Homo sapiens, UniProt Q13133); assay: Agonist activity at human LXRalpha expressed in African green monkey kidney CV1 cells co-expressing pTAL-LXRE including LXR response element incubated for 20 hrs by luciferase reporter gene assay; type: cell-based, CV-1
T1 sequence (Q13133 whole entry): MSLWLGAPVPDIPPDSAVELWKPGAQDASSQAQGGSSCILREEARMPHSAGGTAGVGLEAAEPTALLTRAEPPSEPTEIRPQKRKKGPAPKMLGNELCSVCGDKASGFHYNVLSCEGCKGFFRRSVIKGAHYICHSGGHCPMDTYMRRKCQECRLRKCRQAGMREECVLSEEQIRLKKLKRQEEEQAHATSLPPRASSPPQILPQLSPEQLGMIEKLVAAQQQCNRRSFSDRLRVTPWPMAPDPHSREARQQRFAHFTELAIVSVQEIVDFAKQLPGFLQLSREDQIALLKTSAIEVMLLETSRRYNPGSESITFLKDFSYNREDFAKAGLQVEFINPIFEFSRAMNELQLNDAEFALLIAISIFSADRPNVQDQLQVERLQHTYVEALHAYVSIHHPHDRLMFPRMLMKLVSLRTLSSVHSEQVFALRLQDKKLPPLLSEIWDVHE

[7] = Plasma concentration in mouse at 10 mg/kg, po measured at 6 hrs; type: ADME, organism-based; how it was run: as §3
[8] = biological target: T2, Oxysterols receptor LXR-alpha (Homo sapiens) (UniProt Q13133); assay: Agonist activity at human LXRalpha expressed in African green monkey kidney CV1 cells co-expressing pTAL-LXRE including LXR response element incubated for 20 hrs by luciferase reporter gene assay relative to T0901317; type: cell-based; conditions: CV-1
T2 sequence (whole entry): T1 sequence (Q13133 whole entry)
How it was run: (§5)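 CV-1 cells grown in DMEM with 10% charcoal/dextran-treated FBS at 37 °C, seeded 20 h before transfection. Cells were lipofected with pcDNA-hLXRa or pcDNA-hLXRb plus the pTAL-LXRE luciferase reporter. After 3 h, medium was added, then compound in DMSO. Incubation about 20 h before luciferase luminescence read-out.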

[9] = biological target: T3, Oxysterols receptor LXR-beta (Homo sapiens, UniProt P55055); assay: Agonist activity at human LXRbeta expressed in African green monkey kidney CV1 cells co-expressing pTAL-LXRE including LXR response element incubated for 20 hrs by luciferase reporter gene assay; type: cell-based, CV-1; how it was run: as §5
T3 sequence (P55055 whole entry): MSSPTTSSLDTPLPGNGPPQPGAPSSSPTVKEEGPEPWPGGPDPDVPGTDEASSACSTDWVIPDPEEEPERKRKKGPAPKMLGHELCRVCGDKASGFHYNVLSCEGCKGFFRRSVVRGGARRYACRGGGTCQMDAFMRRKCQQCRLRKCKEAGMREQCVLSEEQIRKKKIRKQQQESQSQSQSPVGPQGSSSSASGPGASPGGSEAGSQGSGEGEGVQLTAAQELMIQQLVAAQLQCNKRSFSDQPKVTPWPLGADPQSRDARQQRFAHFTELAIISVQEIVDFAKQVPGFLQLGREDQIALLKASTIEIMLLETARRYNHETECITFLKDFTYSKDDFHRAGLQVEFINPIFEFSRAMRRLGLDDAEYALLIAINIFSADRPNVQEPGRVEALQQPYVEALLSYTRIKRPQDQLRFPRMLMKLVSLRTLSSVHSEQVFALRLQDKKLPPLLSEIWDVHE

[10] = biological target: T4, Oxysterols receptor LXR-beta (Homo sapiens) (UniProt P55055); assay: Agonist activity at human LXRbeta expressed in African green monkey kidney CV1 cells co-expressing pTAL-LXRE including LXR response element incubated for 20 hrs by luciferase reporter gene assay relative to T0901317; type: cell-based; conditions: CV-1; how it was run: as §5
T4 sequence (whole entry): T3 sequence (P55055 whole entry)

RAW264.7 [11] = assay: […] of cholesterol efflux in mouse RAW264.7 cells at 1 uM using [4-14C]-cholesterol incubated for 24 hrs by scintillation counting method relative to T0901317; type: functional; how it was run: as §4
Cynomolgus monkey [12] = assay: Increase in ABCA1 mRNA expression in cynomolgus monkey blood at 0.1 to 10 mg/kg, po dosed daily for 14 days measured on day 14; type: functional, organism-based; conditions: Macaca fascicularis; how it was run: as §2
Cynomolgus monkey [13] = assay: Toxicity in cynomolgus monkey assessed as effect on plasma triglyceride levels at 0.1 to 10 mg/kg, po administered as single dose; type: organism-based, Macaca fascicularis; conditions: in vivo; how it was run: as §2
Mus musculus [14] = assay: Effect on SCD1 mRNA expression in C57Bl/6 mouse liver at 1 mg/kg, po dosed daily for 7 days; type: functional, organism-based; how it was run: as §1
Cynomolgus monkey [15] = assay: Increase in ABCA1 mRNA expression in cynomolgus monkey blood at 0.1 to 10 mg/kg, po dosed daily for 14 days measured on day 1; type: functional, organism-based; conditions: Macaca fascicularis; how it was run: as §2
[16] = biological target: Retinoic acid receptor RXR-alpha/oxysterols receptor LXR-beta (Homo sapiens, UniProt P55055); assay: Binding affinity to His-LXRbeta/FLAG-RXRalpha (unknown origin) by FITC-labeled T0901317 based fluorescence polarization assay; type: protein-complex assay
Sequence of Retinoic acid receptor RXR-alpha/oxysterols receptor LXR-beta (P19793 whole entry, one chain of several): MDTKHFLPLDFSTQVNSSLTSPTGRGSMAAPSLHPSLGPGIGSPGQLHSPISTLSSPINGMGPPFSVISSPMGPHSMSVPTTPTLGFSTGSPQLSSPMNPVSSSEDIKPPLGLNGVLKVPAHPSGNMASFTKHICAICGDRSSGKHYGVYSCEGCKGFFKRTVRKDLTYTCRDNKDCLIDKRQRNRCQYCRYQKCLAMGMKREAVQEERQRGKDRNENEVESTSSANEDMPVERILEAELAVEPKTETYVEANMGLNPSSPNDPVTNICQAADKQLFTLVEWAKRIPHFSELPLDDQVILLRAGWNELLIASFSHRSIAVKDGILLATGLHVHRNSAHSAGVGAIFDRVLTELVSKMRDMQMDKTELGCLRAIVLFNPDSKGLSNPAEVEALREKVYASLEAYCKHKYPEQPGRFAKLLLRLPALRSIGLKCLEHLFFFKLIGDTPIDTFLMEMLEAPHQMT

[17] = biological target: Retinoic acid receptor RXR-alpha/oxysterols receptor LXR-alpha (Homo sapiens, UniProt Q13133); assay: Binding affinity to His-LXRalpha/FLAG-RXRalpha (unknown origin) by FITC-labeled T0901317 based fluorescence polarization assay; type: protein-complex assay
Sequence of Retinoic acid receptor RXR-alpha/oxysterols receptor LXR-alpha (P19793 whole entry, one chain of several): as above

EC50 [6] | Efficacy [8] | EC50 [9] | Efficacy [10] | Ki [16] | Ki [17] | Structure (SMILES) | other results
510 nM | 79% | 160 nM | 51% | – | – | CC(C)(C)OC(=O)c1c(COc2ccc(-c3ccc(CC(=O)O)cc3)cc2)ccc(C(F)(F)F)c1O | Activity (Mus musculus [1]): Non-toxic; Activity (Cynomolgus monkey [2]): Non-toxic; Cmax [3]: 8900 ng/mL; Efficacy (RAW264.7 [4]): 57%; Activity (Mus musculus [5]): inactive; concentration at 6 h [7]: 5300 ng/mL; Efficacy (RAW264.7 [11]): 69%; Activity (Cynomolgus monkey [12]): Dose-dependent effect; Activity (Cynomolgus monkey [13]): Non-toxic; Activity (Mus musculus [14]): inactive; Activity (Cynomolgus monkey [15]): Dose-dependent effect
– | – | – | – | 260 nM | 1000 nM | CC(C)(C)OC(=O)c1cc(C(F)(F)F)ccc1COc1ccc(-c2ccc(CC(=O)O)cc2)cc1 | –
– | – | – | – | 1200 nM | 8600 nM | CC(C)(C)OC(=O)c1cc(C(F)(F)F)ccc1COc1ccc(CCCCCC(=O)O)cc1 | –
– | – | – | – | 360 nM | 5100 nM | CC(C)(C)OC(=O)c1cc(C(F)(F)F)ccc1COc1ccc(-c2cccc(CC(=O)O)c2)cc1 | –
310 nM | 27% | 210 nM | 28% | 180 nM | 870 nM | CC(=O)N(C)c1ccc(OCc2ccc(C(F)(F)F)cc2C(=O)OC(C)(C)C)cc1 | Cmax [3]: 1700 ng/mL; concentration at 6 h [7]: 1000 ng/mL
1300 nM | 39% | 530 nM | 27% | – | – | CC(C)(C)OC(=O)c1c(COc2ccc(-c3cccc(CC(=O)O)c3)cc2)ccc(C(F)(F)F)c1O | Efficacy (RAW264.7 [4]): 3%; Efficacy (RAW264.7 [11]): 58%
– | – | – | – | > 10000 nM | > 10000 nM | CC(C)(C)OC(=O)c1cc(C(F)(F)F)ccc1COc1ccc(-c2ccc(C(=O)O)cc2)cc1 | –
280 nM | 89% | 260 nM | 76% | 170 nM | 270 nM | CC(=O)N(C)c1ccc(OCc2ccc(C(F)(F)F)c(O)c2C(=O)OC(C)(C)C)cc1 | Cmax [3]: 1000 ng/mL; concentration at 6 h [7]: 670 ng/mL
– | – | – | – | 660 nM | 4000 nM | CN(C(=O)CCC(=O)O)c1ccc(OCc2ccc(C(F)(F)F)cc2C(=O)OC(C)(C)C)cc1 | –
– | – | – | – | 630 nM | – | CC(C)(C)OC(=O)c1cc(C(F)(F)F)ccc1COc1ccc(CCCCC(=O)O)cc1 | –
– | – | – | – | 4900 nM | – | CC(C)(C)OC(=O)c1cc(C(F)(F)F)ccc1COc1ccc(CCCC(=O)O)cc1 | –
– | – | – | – | 3400 nM | 6300 nM | CC(C)(C)OC(=O)c1cc(C(F)(F)F)ccc1COc1ccc(-c2cccc(C(=O)O)c2)cc1 | –
